BindingDB's records for doi:10.1016/j.bmc.2008.10.024 (National Cancer Institute-Frederick, 2008)

Molecular target: E3 ubiquitin-protein ligase Mdm2 (Homo sapiens, UniProt Q00987)
Assay: Inhibition of GST fused human Hdm2 assessed as polyubiquitylation by electrochemiluminescence assay
Summary of the method: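 Cell-free ubiquitylation. Lysate GST-Hdm2 captured on glutathione-coated wells for 1 h at RT. E1/UbcH5B were pre-charged with ubiquitin, ATP and DTT in PBS for 30 min, then added with sample for 30 min at RT. Read-out was ruthenium anti-polyubiquitin electrochemiluminescence, normalised between no-inhibitor (0%) and EDTA (100%). Tested at 100–0.02 µg/mL in quadruplicate.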

Chain of E3 ubiquitin-protein ligase Mdm2 (Q00987 whole entry, the tested form may be a part): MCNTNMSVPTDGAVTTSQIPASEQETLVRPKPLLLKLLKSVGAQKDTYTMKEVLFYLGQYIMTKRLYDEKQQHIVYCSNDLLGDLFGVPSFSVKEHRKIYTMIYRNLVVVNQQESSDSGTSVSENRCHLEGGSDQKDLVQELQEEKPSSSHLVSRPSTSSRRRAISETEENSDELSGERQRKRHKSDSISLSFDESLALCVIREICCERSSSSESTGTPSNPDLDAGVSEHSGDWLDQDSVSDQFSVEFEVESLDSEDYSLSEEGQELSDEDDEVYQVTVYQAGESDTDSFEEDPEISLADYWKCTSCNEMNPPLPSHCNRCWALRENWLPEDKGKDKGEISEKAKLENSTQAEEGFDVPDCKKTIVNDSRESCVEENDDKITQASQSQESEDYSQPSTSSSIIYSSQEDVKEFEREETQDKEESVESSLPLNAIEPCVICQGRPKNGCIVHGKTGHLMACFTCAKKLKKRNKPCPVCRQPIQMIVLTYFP

NCCc1c2c(c3c4c(c5ccccc5nc14)C=CN3)OCS2 [Lissoclinidine B]
IC50: 58.6 µM
